Measured values published in ChEMBL document CHEMBL1130141, “Mapping the peripheral benzodiazepine receptor binding site by conformationally restrained derivatives of 1-(2-chlorophenyl)-N-methyl-N-(1-methylpropyl)-3- isoquinolinecarboxamide (PK11195)” (J Med Chem, 1997).
Calls of active or inactive are those of the source. The calls are words filed in the database; no cut-off is given here.

Columns and labels:
Translocator protein [1] = target: T1, Translocator protein (Rattus norvegicus, UniProt P16257); test: In vitro binding affinity (pIC50) was tested against peripheral benzodiazepine receptor (PBR) in rat.
T1 sequence (P16257 whole entry, looked up): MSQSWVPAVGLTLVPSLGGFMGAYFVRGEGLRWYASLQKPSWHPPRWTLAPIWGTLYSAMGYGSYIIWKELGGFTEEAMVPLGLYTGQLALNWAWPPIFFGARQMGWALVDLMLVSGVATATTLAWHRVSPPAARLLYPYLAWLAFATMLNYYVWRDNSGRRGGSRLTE

Translocator protein [2] = target: T1, Translocator protein; test: In vitro displacement of [3H]PK11195 from the peripheral benzodiazepine receptor (PBR) in rat cortex
[3] = target: Translocator protein (Rattus norvegicus) (UniProt P16257); test: In vitro binding affinity (pIC50) for peripheral benzodiazepine receptor (PBR) in rat (inactive)
Sequence of Translocator protein (Rattus norvegicus) (P16257 whole entry, looked up): as above
Outline: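 Male CD rat cerebral cortex, stored at -80°C, homogenized in ice-cold 50 mM PBS pH 7.4 with 100 mM NaCl and washed by centrifugation. Membranes used at 2.3 mg tissue per sample with 1 nM [3H]PK11195 for 120 min at 4°C, then filtered on GF/B and counted by scintillation. Nonspecific binding defined with 1 µM PK11195. IC50 from curve fitting of 6 concentrations.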

IC50 (Translocator protein [1]) | IC50 (Translocator protein [2]) | Log IC50 [3] | Structure (SMILES)
617 nM | 620 nM |  | CCC(C)N1Cc2c(nc(-c3ccccc3)c3ccccc23)C1=O (stereo not given)
45.7 nM | 45 nM |  | O=C1c2nc(-c3ccccc3)c3ccccc3c2C=CCN1Cc1ccccc1
2.09 nM | 2.1 nM |  | Cc1c(C(=O)N(C)Cc2ccccc2)nc2ccccc2c1-c1ccccc1
794 nM | 780 nM |  | CCC(C)N1CCCc2c(nc(-c3ccccc3)c3ccccc23)C1=O (stereo not given)
550 nM | 550 nM |  | CCC(C)NC(=O)c1nc(-c2ccccc2)c2ccccc2c1C (stereo not given)
479 nM | 480 nM |  | O=C1c2nc(-c3ccccc3)c3ccccc3c2CN1Cc1ccccc1
8.91 nM | 8.9 nM |  | CN(Cc1ccccc1)C(=O)c1nc2ccccc2c2c1CCc1ccccc1-2
9.77 nM | 9.8 nM |  | Cc1c(C(=O)N(C)Cc2ccc(Cl)cc2)nc2ccccc2c1-c1ccccc1
 | > 10000 nM |  | CN1CCCc2c(nc3ccccc3c2-c2ccccc2)C1=O
2.09 nM | 2.1 nM |  | CCC(C)N(C)C(=O)c1nc2ccccc2c(-c2ccccc2)c1C (stereo not given)
 | > 10000 nM | inactive | CCC(C)N1Cc2c(nc3ccccc3c2-c2ccccc2)C1=O (stereo not given)
3.39 nM | 3.4 nM |  | Cc1c(C(=O)N(C)Cc2ccc(Cl)cc2)nc2ccccc2c1-c1ccccc1F
1700 nM | 1700 nM |  | Cc1c(C(=O)NCc2ccc(Cl)cc2)nc2ccccc2c1-c1ccccc1
269 nM | 270 nM |  | Cc1c(C(=O)NCc2ccc(Cl)cc2)nc2ccccc2c1-c1ccccc1F
12.9 nM | 13 nM |  | CCC(C)NC(=O)c1nc2ccccc2c(-c2ccccc2F)c1C (stereo not given)
11.2 nM | 11 nM |  | CCC(C)N(C)C(=O)c1nc(-c2ccccc2)c2ccccc2c1C (stereo not given)
170 nM | 170 nM |  | O=C1c2nc3ccccc3c(-c3ccccc3)c2CCCN1Cc1ccccc1
1200 nM | 1200 nM |  | Cc1c(C(=O)NCc2ccccc2)nc2ccccc2c1-c1ccccc1
10 nM | 10 nM |  | CN(Cc1ccccc1)C(=O)c1nc2ccccc2c2c1OCCc1ccccc1-2
813 nM | 810 nM |  | CCCCC1c2c(nc3ccccc3c2-c2ccccc2)C(=O)N1Cc1ccccc1 (stereo not given)
8.71 nM | 8.8 nM |  | COc1ccc(N(C)C(=O)c2nc3ccccc3c(-c3ccccc3)c2C)cc1
6.46 nM | 6.4 nM |  | Cc1c(C(=O)N(C)c2ccc(Cl)cc2)nc2ccccc2c1-c1ccccc1
490 nM | 490 nM |  | CCC(C)N1CC=Cc2c(nc(-c3ccccc3)c3ccccc23)C1=O (stereo not given)
1200 nM | 1200 nM |  | CCC(C)N1CCCc2c(nc3ccccc3c2-c2ccccc2)C1=O (stereo not given)
 | > 10000 nM |  | CCC(C)N1Cc2c(nc3ccccc3c2-c2ccccc2F)C1=O (stereo not given)
229 nM | 230 nM |  | CCC(C)NC(=O)c1nc2ccccc2c(-c2ccccc2)c1C (stereo not given)
 | > 10000 nM |  | O=C1c2nc3ccccc3c(-c3ccccc3)c2CN1Cc1ccccc1
2.88 nM | 2.9 nM |  | CCC(C)N(C)C(=O)c1nc2ccccc2c(-c2ccccc2F)c1C (stereo not given)
3.09 nM | 3.1 nM |  | Cc1c(C(=O)N(C)Cc2ccccc2)nc(-c2ccccc2)c2ccccc12
